Laboratory results as given in ChEMBL document CHEMBL2375359, “Synthesis and antibacterial evaluation of novel pleuromutilin derivatives” (2013).
In brackets after ≈: the same amount, converted by molar mass.

tested on: Staphylococcus aureus; experiment: Antibacterial activity against methicillin-resistant Staphylococcus aureus at 320 ug/ml after 24 hrs by Oxford cup assay; type: functional; settings: read-out: IZ
Outline: (§1)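 Oxford cup diffusion: clinical isolate inoculum in 0.9% saline set by McFarland standard, spread evenly on nutrient agar. Cups placed equidistant on the surface and filled with compound solutions prepared as for the agar dilution test, at several concentrations. Inhibition zone measured after 24 h at 37 °C.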

In order of falling zone of inhibition at 320 µg/mL:
1. C=C[C@]1(C)C[C@@H](OC(=O)CSC(C)(C)CNC(=O)c2cccc(C)c2)[C@]2(C)[C@H](C)CC[C@]3(CCC(=O)[C@H]32)[C@@H](C)[C@@H]1O  13.1 mm
2. C=C[C@]1(C)C[C@@H](OC(=O)CSC(C)(C)CNC(=O)OCC(C)C)[C@]2(C)[C@H](C)CC[C@]3(CCC(=O)[C@H]32)[C@@H](C)[C@@H]1O  10.9 mm

tested on: Streptococcus agalactiae; experiment: Antibacterial activity against Streptococcus agalactiae after 48 hrs by agar dilution method; type: functional; settings: not given
Outline: (§2)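 Agar dilution per NCCLS on clinical isolates. 2-fold serial dilutions of compound (2 mL) mixed into 18 mL hot Mueller-Hinton agar. Inoculum from blood slants, adjusted to approx. 10⁵–10⁶ cfu/mL in sterile 0.90% NaCl, then spotted onto the plates. Incubated 36.5 °C, 48 h. MIC is the lowest concentration giving complete growth inhibition. Run in triplicate at pH 7.40.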

In order of rising MIC:
1. C=C[C@]1(C)C[C@@H](OC(=O)CSC(C)(C)CNC(=O)c2cccc(C)c2)[C@]2(C)[C@H](C)CC[C@]3(CCC(=O)[C@H]32)[C@@H](C)[C@@H]1O  2 µg/mL (≈ 3.43 µM)
2. C=C[C@]1(C)C[C@@H](OC(=O)CSC(C)(C)CNC(=O)OCC(C)C)[C@]2(C)[C@H](C)CC[C@]3(CCC(=O)[C@H]32)[C@@H](C)[C@@H]1O  4 µg/mL (≈ 7.07 µM)

tested on: Staphylococcus epidermidis; experiment: Antibacterial activity against methicillin-resistant Staphylococcus epidermidis at 80 ug/ml after 24 hrs by Oxford cup assay; type: functional; settings: read-out: IZ; outline: as §1

In order of falling zone of inhibition at 80 µg/mL:
1. C=C[C@]1(C)C[C@@H](OC(=O)CSC(C)(C)CNC(=O)OCC(C)C)[C@]2(C)[C@H](C)CC[C@]3(CCC(=O)[C@H]32)[C@@H](C)[C@@H]1O  10.6 mm
2. C=C[C@]1(C)C[C@@H](OC(=O)CSC(C)(C)CNC(=O)c2cccc(C)c2)[C@]2(C)[C@H](C)CC[C@]3(CCC(=O)[C@H]32)[C@@H](C)[C@@H]1O  9.9 mm

tested on: Escherichia coli; experiment: Antibacterial activity against Escherichia coli at 160 ug/ml after 24 hrs by Oxford cup assay; type: functional; settings: read-out: IZ
Outline: (§3)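 Oxford cup diffusion with clinical isolates. Inoculum made in 0.9% saline to a McFarland standard and spread evenly on nutrient agar. Compound solutions, prepared as for the agar dilution test, were added at the stated concentration to Oxford cups set equidistant on the agar surface. Inhibition zones were measured after 24 h at 37 °C.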

In order of falling zone of inhibition at 160 µg/mL:
1. C=C[C@]1(C)C[C@@H](OC(=O)CSC(C)(C)CNC(=O)c2cccc(C)c2)[C@]2(C)[C@H](C)CC[C@]3(CCC(=O)[C@H]32)[C@@H](C)[C@@H]1O  13.7 mm
2. C=C[C@]1(C)C[C@@H](OC(=O)CSC(C)(C)CNC(=O)OCC(C)C)[C@]2(C)[C@H](C)CC[C@]3(CCC(=O)[C@H]32)[C@@H](C)[C@@H]1O  9.55 mm

tested on: Streptococcus agalactiae; experiment: Antibacterial activity against Streptococcus agalactiae at 80 ug/ml after 24 hrs by Oxford cup assay; type: functional; settings: read-out: IZ; outline: as §3

In order of falling zone of inhibition at 80 µg/mL:
1. C=C[C@]1(C)C[C@@H](OC(=O)CSC(C)(C)CNC(=O)c2cccc(C)c2)[C@]2(C)[C@H](C)CC[C@]3(CCC(=O)[C@H]32)[C@@H](C)[C@@H]1O  13 mm
2. C=C[C@]1(C)C[C@@H](OC(=O)CSC(C)(C)CNC(=O)OCC(C)C)[C@]2(C)[C@H](C)CC[C@]3(CCC(=O)[C@H]32)[C@@H](C)[C@@H]1O  9.85 mm

tested on: Escherichia coli; experiment: Antibacterial activity against Escherichia coli after 48 hrs by agar dilution method; type: functional; settings: not given; outline: as §2

In order of rising MIC:
1. C=C[C@]1(C)C[C@@H](OC(=O)CSC(C)(C)CNC(=O)c2cccc(C)c2)[C@]2(C)[C@H](C)CC[C@]3(CCC(=O)[C@H]32)[C@@H](C)[C@@H]1O  8 µg/mL (≈ 13.7 µM)
2. C=C[C@]1(C)C[C@@H](OC(=O)CSC(C)(C)CNC(=O)OCC(C)C)[C@]2(C)[C@H](C)CC[C@]3(CCC(=O)[C@H]32)[C@@H](C)[C@@H]1O  16 µg/mL (≈ 28.3 µM)

tested on: Escherichia coli; experiment: Antibacterial activity against Escherichia coli at 80 ug/ml after 24 hrs by Oxford cup assay; type: functional; settings: read-out: IZ; outline: as §3

In order of falling zone of inhibition at 80 µg/mL:
1. C=C[C@]1(C)C[C@@H](OC(=O)CSC(C)(C)CNC(=O)c2cccc(C)c2)[C@]2(C)[C@H](C)CC[C@]3(CCC(=O)[C@H]32)[C@@H](C)[C@@H]1O  11.3 mm
2. C=C[C@]1(C)C[C@@H](OC(=O)CSC(C)(C)CNC(=O)OCC(C)C)[C@]2(C)[C@H](C)CC[C@]3(CCC(=O)[C@H]32)[C@@H](C)[C@@H]1O  9.91 mm

tested on: Staphylococcus aureus; experiment: Antibacterial activity against methicillin-resistant Staphylococcus aureus after 48 hrs by agar dilution method; type: functional; settings: not given
Outline: (§4)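 Agar dilution per NCCLS: 2-fold serial dilutions incorporated into hot Mueller-Hinton agar. Clinical isolates grown from blood slants, suspended in sterile 0.90% NaCl to about 10⁵–10⁶ cfu/mL, spotted onto plates. Incubation 36.5 °C, 48 h. MIC taken as the lowest concentration giving complete growth inhibition. Run in triplicate at pH 7.40.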

In order of rising MIC:
1. C=C[C@]1(C)C[C@@H](OC(=O)CSC(C)(C)CNC(=O)c2cccc(C)c2)[C@]2(C)[C@H](C)CC[C@]3(CCC(=O)[C@H]32)[C@@H](C)[C@@H]1O  1 µg/mL (≈ 1.71 µM)
2. C=C[C@]1(C)C[C@@H](OC(=O)CSC(C)(C)CNC(=O)OCC(C)C)[C@]2(C)[C@H](C)CC[C@]3(CCC(=O)[C@H]32)[C@@H](C)[C@@H]1O  2 µg/mL (≈ 3.53 µM)

tested on: Staphylococcus aureus; experiment: Antibacterial activity against methicillin-resistant Staphylococcus aureus at 80 ug/ml after 24 hrs by Oxford cup assay; type: functional; settings: read-out: IZ; outline: as §1

In order of falling zone of inhibition at 80 µg/mL:
1. C=C[C@]1(C)C[C@@H](OC(=O)CSC(C)(C)CNC(=O)c2cccc(C)c2)[C@]2(C)[C@H](C)CC[C@]3(CCC(=O)[C@H]32)[C@@H](C)[C@@H]1O  11.2 mm
2. C=C[C@]1(C)C[C@@H](OC(=O)CSC(C)(C)CNC(=O)OCC(C)C)[C@]2(C)[C@H](C)CC[C@]3(CCC(=O)[C@H]32)[C@@H](C)[C@@H]1O  9.64 mm

tested on: Staphylococcus epidermidis; experiment: Antibacterial activity against methicillin-resistant Staphylococcus epidermidis at 160 ug/ml after 24 hrs by Oxford cup assay; type: functional; settings: read-out: IZ; outline: as §1

In order of falling zone of inhibition at 160 µg/mL:
1. C=C[C@]1(C)C[C@@H](OC(=O)CSC(C)(C)CNC(=O)OCC(C)C)[C@]2(C)[C@H](C)CC[C@]3(CCC(=O)[C@H]32)[C@@H](C)[C@@H]1O  11 mm
2. C=C[C@]1(C)C[C@@H](OC(=O)CSC(C)(C)CNC(=O)c2cccc(C)c2)[C@]2(C)[C@H](C)CC[C@]3(CCC(=O)[C@H]32)[C@@H](C)[C@@H]1O  10.8 mm

tested on: Staphylococcus aureus; experiment: Antibacterial activity against methicillin-resistant Staphylococcus aureus at 160 ug/ml after 24 hrs by Oxford cup assay; type: functional; settings: read-out: IZ; outline: as §1

In order of falling zone of inhibition at 160 µg/mL:
1. C=C[C@]1(C)C[C@@H](OC(=O)CSC(C)(C)CNC(=O)c2cccc(C)c2)[C@]2(C)[C@H](C)CC[C@]3(CCC(=O)[C@H]32)[C@@H](C)[C@@H]1O  13.2 mm
2. C=C[C@]1(C)C[C@@H](OC(=O)CSC(C)(C)CNC(=O)OCC(C)C)[C@]2(C)[C@H](C)CC[C@]3(CCC(=O)[C@H]32)[C@@H](C)[C@@H]1O  9.56 mm

tested on: Streptococcus agalactiae; experiment: Antibacterial activity against Streptococcus agalactiae at 160 ug/ml after 24 hrs by Oxford cup assay; type: functional; settings: read-out: IZ; outline: as §3

In order of falling zone of inhibition at 160 µg/mL:
1. C=C[C@]1(C)C[C@@H](OC(=O)CSC(C)(C)CNC(=O)c2cccc(C)c2)[C@]2(C)[C@H](C)CC[C@]3(CCC(=O)[C@H]32)[C@@H](C)[C@@H]1O  13 mm
2. C=C[C@]1(C)C[C@@H](OC(=O)CSC(C)(C)CNC(=O)OCC(C)C)[C@]2(C)[C@H](C)CC[C@]3(CCC(=O)[C@H]32)[C@@H](C)[C@@H]1O  9.01 mm

tested on: Streptococcus agalactiae; experiment: Antibacterial activity against Streptococcus agalactiae at 320 ug/ml after 24 hrs by Oxford cup assay; type: functional; settings: read-out: IZ; outline: as §3

In order of falling zone of inhibition at 320 µg/mL:
1. C=C[C@]1(C)C[C@@H](OC(=O)CSC(C)(C)CNC(=O)c2cccc(C)c2)[C@]2(C)[C@H](C)CC[C@]3(CCC(=O)[C@H]32)[C@@H](C)[C@@H]1O  13.6 mm
2. C=C[C@]1(C)C[C@@H](OC(=O)CSC(C)(C)CNC(=O)OCC(C)C)[C@]2(C)[C@H](C)CC[C@]3(CCC(=O)[C@H]32)[C@@H](C)[C@@H]1O  10.2 mm

tested on: Escherichia coli; experiment: Antibacterial activity against Escherichia coli at 320 ug/ml after 24 hrs by Oxford cup assay; type: functional; settings: read-out: IZ; outline: as §3

In order of rising zone of inhibition at 320 µg/mL:
1. C=C[C@]1(C)C[C@@H](OC(=O)CSC(C)(C)CNC(=O)OCC(C)C)[C@]2(C)[C@H](C)CC[C@]3(CCC(=O)[C@H]32)[C@@H](C)[C@@H]1O  10.3 mm
2. C=C[C@]1(C)C[C@@H](OC(=O)CSC(C)(C)CNC(=O)c2cccc(C)c2)[C@]2(C)[C@H](C)CC[C@]3(CCC(=O)[C@H]32)[C@@H](C)[C@@H]1O  15.5 mm

tested on: Staphylococcus epidermidis; experiment: Antibacterial activity against methicillin-resistant Staphylococcus epidermidis at 320 ug/ml after 24 hrs by Oxford cup assay; type: functional; settings: read-out: IZ; outline: as §1

In order of falling zone of inhibition at 320 µg/mL:
1. C=C[C@]1(C)C[C@@H](OC(=O)CSC(C)(C)CNC(=O)c2cccc(C)c2)[C@]2(C)[C@H](C)CC[C@]3(CCC(=O)[C@H]32)[C@@H](C)[C@@H]1O  12.4 mm
2. C=C[C@]1(C)C[C@@H](OC(=O)CSC(C)(C)CNC(=O)OCC(C)C)[C@]2(C)[C@H](C)CC[C@]3(CCC(=O)[C@H]32)[C@@H](C)[C@@H]1O  11.1 mm

tested on: Staphylococcus epidermidis; experiment: Antibacterial activity against methicillin-resistant Staphylococcus epidermidis after 48 hrs by agar dilution method; type: functional; settings: not given; outline: as §4

In order of falling MIC:
1. C=C[C@]1(C)C[C@@H](OC(=O)CSC(C)(C)CNC(=O)c2cccc(C)c2)[C@]2(C)[C@H](C)CC[C@]3(CCC(=O)[C@H]32)[C@@H](C)[C@@H]1O  16 µg/mL (≈ 27.4 µM)
2. C=C[C@]1(C)C[C@@H](OC(=O)CSC(C)(C)CNC(=O)OCC(C)C)[C@]2(C)[C@H](C)CC[C@]3(CCC(=O)[C@H]32)[C@@H](C)[C@@H]1O  8 µg/mL (≈ 14.1 µM)
